≈ marks a conversion by molar mass, not a printed value.

This is an account of results in PMC3272321 (Chemical biology & drug design, 2011).

One data set in a line: aqueous solubility. The note with it: water. It is filed as physicochemical.
The format of data set [1] is in vivo, athymic nude rats. Particulars: for route of clearance: images through 24 h.
The test system of data set [2] is pancreatic cancer cells MiaPaCa-2. As to the kind of experiment: cell proliferation by hexosaminidase assay. It is filed as cell-based. Particulars: MiaPaCa-2 cells, 1 and 10 μM, 24–72 h. The method, boiled down: (§1)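 Cells seeded at 5×10^3/well, attached overnight, then exposed to the test compound for 24, 48 and 72 h. The compound was given from DMSO at 0.1% final DMSO in medium with 5% FBS, with DMSO-only controls. H441 were maintained in McCoy's 5A with 5% FBS. Panc-1 and MiaPaCa-2 were maintained in RPMI 1640 with 10% FBS. Readout was hexosaminidase: 7.5 mM p-nitrophenyl substrate solution (citrate, pH 5), 37°C 30 min, glycine/EDTA stop (pH 10.4), A405.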

The test system of data set [3] is lung adenocarcinoma H441 cells. The data set is described as follows: cell proliferation by hexosaminidase assay. Format: cell-based, Human. The note with it: 1 and 10 μM, 24–72 h. The gist of the method:
as §1

The subject of a further data set is xenograft Panc-1 tumors. The data set is described as follows: mouse model of xenograft Panc-1 tumors. It is filed as in vivo, athymic nude mice. Particulars: 5 μg intraperitoneal daily for 3 weeks. The method, boiled down: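 Five-week-old male athymic nude mice received 1 × 10^6 Panc-1 cells in each flank. Once tumors reached about 500 mm3, the test compound was given intraperitoneally at 5 μg/injection daily for 3 weeks. Tumors were measured weekly by caliper, with volume = length × width × depth × 0.5236. Tumors were excised and weighed at sacrifice. n = 4 per group versus untreated control, significance at p < 0.05.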

In data set [4] the test system is pancreatic cancer cells Panc-1. As to the kind of experiment: cell proliferation by hexosaminidase assay. It is filed as cell-based. The note with it: Panc-1 cells, 1 and 10 μM, 24–72 h. The gist of the method:
as §1

The mark [5] stands for this setting: Tc-99m-labeled EFAH, intravenous, rats, 24 h.

`O=C1C(=Cc2ccccc2F)CNCC1=Cc1ccccc1F` [EF24, 3,5-Bis-(2-fluorobenzylidene)-4-piperidone, reference compound] yielded a solubility in the data set “aqueous solubility” of 1200 µg/mL (≈ 3.85 mM).

Turning to `NNc1ccc(C(=O)NCCN2CC(=Cc3ccccc3F)C(=O)C(=Cc3ccccc3F)C2)cn1` [EFAH, N-{2-[3,5-Bis-(2-fluorobenzylidene)-4-oxo-piperidin-1-yl]-ethyl}-6-hydrazinonicotinamide], the concentration in solution in the data set “aqueous solubility” (solubility) was 3500 µg/mL (≈ 7.15 mM). In data set [1] (setting [5]), the “injected dose accumulated in intestine” value is given as roughly 14.3% and the “injected dose accumulated in liver” value is listed as “Approximately 23.7%”. Further, the route of clearance result in data set [1] (intravenous, rats) is on record as “mostly eliminated by hepatobiliary route”. The “anti-proliferative activity compared with EF24” value in data set [2] was “as effective as EF24”. Moreover, the “anti-proliferative activity compared with EF24” value in data set [3] is on record as “as effective as EF24”. In the data set with xenograft Panc-1 tumors (at necropsy, control about 2.5 g), this compound came in with an excised tumor weight of 0.45 g. In addition, in the data set on xenograft Panc-1 tumors (versus control), the “mean tumor volume reduction” value was 79% and the tumor weight decrease is listed as 82%. In data set [4], the “anti-proliferative activity compared with EF24” value was “as effective as EF24”.

“Tc-99m-labeled N-{2-[3,5-Bis-(2-fluorobenzylidene)-4-oxo-piperidin-1-yl]-ethyl}-6-hydrazinonicotinamide [Tc-99m-EFAH]”: the “accumulation of radiolabeled compound in tumor tissue” value in data set [1] (intravenous, rats with H441 xenograft, 24 h) was “measurable, but little”. In addition, the route of clearance entry in data set [1] (intravenous, rats) is on record as “clearance depended on hepatobiliary route”. The “free Tc-99m radioactivity in rat urine by HPLC” value in data set [1] (urine collected after 30 min of injection) is reported as “no free Tc-99m radioactivity was found”.
